Consider 13 compounds from ChEMBL document CHEMBL1142511, “[(18)F]-labeled isoindol-1-one and isoindol-1,3-dione derivatives as potential PET imaging agents for detection of beta-amyloid fibrils” (Bioorg Med Chem Lett, 2008).

The assay in a line: Displacement of [125I]TZDM from amyloid beta 1 to 42 aggregates. A digest of the protocol:
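Competitive binding against aggregated Aβ1–42 with [125I]TZDM as radioligand. Non-specific binding defined with 2 µM thioflavin T. Incubated 3 h at room temperature. Bound and free radioactivity separated by vacuum filtration through GF/B filters, followed by two washes with 10% EtOH at room temperature. IC50 converted to Ki by the Cheng–Prusoff equation.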
For orientation: Loss of bound radioactivity is the signal in a displacement assay; it reports binding, not function.

On to `CN(C)c1ccc(N2C(=O)c3ccc(OCCCF)cc3C2=O)cc1`, for which affinity was put at a Ki of 850 pM.
Compound `CNc1ccc(N2C(=O)c3ccc(OCCF)cc3C2=O)cc1` had a Ki of 600 pM.
`Nc1ccc(N2Cc3cc(OCCCF)ccc3C2=O)cc1`: affinity was put at a Ki of 400 pM.
In turn, `CN(C)c1ccc(N2Cc3cc(OCCF)ccc3C2=O)cc1` showed an inhibition constant Ki of 300 pM.
For the compound `CN(C)c1ccc(N2Cc3cc(OCCCF)ccc3C2=O)cc1`, affinity was put at a Ki of 710 pM.
`CNc1ccc(N2C(=O)c3ccc(OCCCF)cc3C2=O)cc1` gave a Ki of 780 pM.
With `CNc1ccc(N2Cc3cc(OCCF)ccc3C2=O)cc1` the figure was 910 pM; with `CN(C)c1ccc(N2C(=O)c3ccc(OCCF)cc3C2=O)cc1`, 690 pM.
`CNc1ccc(N2Cc3cc(OCCCF)ccc3C2=O)cc1`: the Ki is 510 pM.
Regarding `CNc1ccc(-c2nc3ccc(O)cc3s2)cc1` [PITTSBURGH COMPOUND B UNLABELLED], the Ki stood at 770 pM.
In the case of `Nc1ccc(N2Cc3cc(OCCF)ccc3C2=O)cc1`, the Ki is 610 pM.
Take `Nc1ccc(N2C(=O)c3ccc(OCCCF)cc3C2=O)cc1`: the inhibition constant (Ki) is 740 pM.
On to `Nc1ccc(N2C(=O)c3ccc(OCCF)cc3C2=O)cc1`, for which the affinity corresponds to a Ki of 590 pM.

By Ki is commonly meant the dissociation constant of the complex between target and ligand, obtained from inhibition or displacement.
